Five molecules from ChEMBL document CHEMBL3351794, “Synthesis and biological evaluation of pentacyclic strychnos alkaloids as selective modulators of the ABCC10 (MRP7) efflux pump” (J Med Chem, 2014) can be followed below.

Activity calls are given as the source filed them. The calls are words filed in the database; no cut-off is given here.

The target in data set [1] is T1, ATP-binding cassette sub-family C member 10 (Homo sapiens) (UniProt Q5T3U5).
T1 sequence (whole entry): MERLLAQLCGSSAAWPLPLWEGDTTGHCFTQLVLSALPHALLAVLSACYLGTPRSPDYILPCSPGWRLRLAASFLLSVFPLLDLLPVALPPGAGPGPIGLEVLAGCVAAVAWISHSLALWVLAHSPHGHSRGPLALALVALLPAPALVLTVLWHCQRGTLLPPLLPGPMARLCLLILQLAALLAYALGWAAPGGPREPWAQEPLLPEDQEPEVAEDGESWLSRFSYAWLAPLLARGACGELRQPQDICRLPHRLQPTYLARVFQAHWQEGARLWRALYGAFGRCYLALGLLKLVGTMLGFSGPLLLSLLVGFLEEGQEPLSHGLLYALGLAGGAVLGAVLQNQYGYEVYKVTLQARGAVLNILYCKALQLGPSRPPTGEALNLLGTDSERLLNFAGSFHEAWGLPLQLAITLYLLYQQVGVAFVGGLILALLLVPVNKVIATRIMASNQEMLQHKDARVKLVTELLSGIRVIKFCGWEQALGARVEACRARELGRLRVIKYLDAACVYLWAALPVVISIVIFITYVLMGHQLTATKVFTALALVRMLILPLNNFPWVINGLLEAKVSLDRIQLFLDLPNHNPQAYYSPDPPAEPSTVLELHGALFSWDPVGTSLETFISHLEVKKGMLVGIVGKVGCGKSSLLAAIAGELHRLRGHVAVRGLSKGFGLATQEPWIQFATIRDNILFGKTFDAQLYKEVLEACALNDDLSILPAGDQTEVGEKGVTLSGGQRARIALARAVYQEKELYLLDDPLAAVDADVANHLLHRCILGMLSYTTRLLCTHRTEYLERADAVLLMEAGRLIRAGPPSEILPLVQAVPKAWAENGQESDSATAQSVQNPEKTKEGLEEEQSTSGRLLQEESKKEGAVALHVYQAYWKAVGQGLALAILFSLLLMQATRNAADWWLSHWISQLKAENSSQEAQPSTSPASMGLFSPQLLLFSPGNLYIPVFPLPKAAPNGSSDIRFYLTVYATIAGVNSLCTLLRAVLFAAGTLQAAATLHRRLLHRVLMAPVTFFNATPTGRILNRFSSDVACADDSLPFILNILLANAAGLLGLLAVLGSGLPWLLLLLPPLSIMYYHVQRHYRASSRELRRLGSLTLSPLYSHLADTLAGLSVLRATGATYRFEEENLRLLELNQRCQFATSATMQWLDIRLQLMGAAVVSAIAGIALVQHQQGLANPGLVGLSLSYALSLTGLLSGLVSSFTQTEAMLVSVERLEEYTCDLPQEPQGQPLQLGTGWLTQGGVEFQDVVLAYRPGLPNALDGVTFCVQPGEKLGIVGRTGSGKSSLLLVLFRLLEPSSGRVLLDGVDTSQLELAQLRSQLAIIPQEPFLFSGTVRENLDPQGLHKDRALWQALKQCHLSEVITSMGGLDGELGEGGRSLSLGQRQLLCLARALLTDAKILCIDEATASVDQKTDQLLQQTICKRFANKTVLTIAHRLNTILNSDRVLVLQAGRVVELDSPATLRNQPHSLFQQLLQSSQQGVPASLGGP
In words: Inhibition of ABCC10 (unknown origin) assessed as reduction in BeFx-sensitive ATPase activity incubated over 20 mins by inorganic phosphate release assay. The essentials: (§1)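 Membranes holding ABCC10 (5−10 μg protein) were preincubated for 5 min at 37 °C with test agent in 2× assay buffer (Tris-HCl pH 7.5, KCl, sodium azide, EGTA, ouabain, DTT) plus MgCl2. The reaction was started with 5 mM ATP and run 20 min at 37 °C, then stopped with 5% SDS. Released Pi was read colorimetrically (Lanzetta), and ABCC10 activity was taken as the BeFx-sensitive fraction.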

In data set [2] the target is T1, ATP-binding cassette sub-family C member 10 (Homo sapiens). Nature of the data set: Inhibition of ABCC10 (unknown origin) assessed as reduction in BeFx-sensitive ATPase activity at 2.08 to 50 uM incubated over 20 mins by inorganic phosphate release assay. The essentials: as §1
For data set [3], the target named is ATP-dependent translocase ABCB1 (Homo sapiens, UniProt P08183). Nature of the data set: Inhibition of P-gp (unknown origin) assessed as reduction in ATPase activity at 2.08 to 50 uM incubated over 20 mins by inorganic phosphate release assay. The essentials: (§2)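 P-gp ATPase assay run in the same way as the ABCC10 assay. Membrane protein (5−10 μg) was preincubated 5 min at 37 °C with test agent, buffer (Tris-HCl pH 7.5, KCl, azide, EGTA, ouabain, DTT) and MgCl2. The reaction was started with 5 mM ATP, run 20 min at 37 °C and quenched with SDS. Pi was measured colorimetrically.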
ATP-dependent translocase ABCB1, sequence (P08183 whole entry): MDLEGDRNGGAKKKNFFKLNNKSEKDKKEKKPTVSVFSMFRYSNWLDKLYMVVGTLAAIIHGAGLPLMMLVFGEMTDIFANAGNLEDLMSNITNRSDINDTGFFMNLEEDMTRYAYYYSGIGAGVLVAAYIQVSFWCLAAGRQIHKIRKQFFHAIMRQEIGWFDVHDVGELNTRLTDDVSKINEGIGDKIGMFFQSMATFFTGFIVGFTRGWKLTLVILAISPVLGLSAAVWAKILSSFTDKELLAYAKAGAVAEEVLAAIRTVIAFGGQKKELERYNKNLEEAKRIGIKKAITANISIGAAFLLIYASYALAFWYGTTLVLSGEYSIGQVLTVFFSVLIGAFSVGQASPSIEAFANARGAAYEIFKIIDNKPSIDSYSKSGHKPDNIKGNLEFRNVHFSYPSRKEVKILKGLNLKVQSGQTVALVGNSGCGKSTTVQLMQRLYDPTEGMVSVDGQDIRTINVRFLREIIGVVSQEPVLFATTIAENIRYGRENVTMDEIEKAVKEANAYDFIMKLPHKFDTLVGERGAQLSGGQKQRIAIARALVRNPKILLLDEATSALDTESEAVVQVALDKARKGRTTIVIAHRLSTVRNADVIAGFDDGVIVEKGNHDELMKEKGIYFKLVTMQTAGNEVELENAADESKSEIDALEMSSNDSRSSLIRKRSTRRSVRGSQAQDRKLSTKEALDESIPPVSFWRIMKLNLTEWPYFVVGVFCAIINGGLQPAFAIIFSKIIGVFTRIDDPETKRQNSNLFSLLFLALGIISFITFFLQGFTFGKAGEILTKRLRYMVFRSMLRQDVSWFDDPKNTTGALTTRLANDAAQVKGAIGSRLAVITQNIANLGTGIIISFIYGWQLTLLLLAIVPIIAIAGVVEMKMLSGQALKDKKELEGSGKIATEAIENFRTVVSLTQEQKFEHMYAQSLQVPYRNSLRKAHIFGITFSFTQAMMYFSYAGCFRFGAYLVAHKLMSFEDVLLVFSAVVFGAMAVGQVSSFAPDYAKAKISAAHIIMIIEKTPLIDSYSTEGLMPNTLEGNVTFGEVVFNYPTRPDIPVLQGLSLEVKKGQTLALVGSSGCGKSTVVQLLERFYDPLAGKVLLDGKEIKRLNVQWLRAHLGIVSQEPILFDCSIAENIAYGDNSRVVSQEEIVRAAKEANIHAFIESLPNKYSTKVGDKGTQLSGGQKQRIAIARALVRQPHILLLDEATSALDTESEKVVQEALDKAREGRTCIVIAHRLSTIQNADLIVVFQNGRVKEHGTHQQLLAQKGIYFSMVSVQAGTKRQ

In data set [4] the target is T1, ATP-binding cassette sub-family C member 10 (Homo sapiens). Nature of the data set: Inhibition of ABCC10 (unknown origin) assessed as reduction in BeFx-sensitive ATPase activity at 12.5 uM incubated over 20 mins by inorganic phosphate release assay. In short, it runs like this: as §1
Data set [5] has the same target. Nature of the data set: Inhibition of ABCC10 (unknown origin) expressed in HEK293 cells assessed as reversal of paclitaxel resistance at 12.5 uM after 72 hrs by MTS/PMS assay. The class given is cell-based. In short, it runs like this: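 Cells used were HEK293-pcDNA3 vector control and the ABCC10 (MRP7) transfectants C17 and C18, seeded in triplicate at 5000 cells/well in DMEM with 10% FBS. Next day, paclitaxel was added at various concentrations, with or without modulator at 12.5 μM. Survival was read after 72 h of drug exposure by MTS/PMS colorimetric assay.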

The target of data set [6] is P-gp (ABCB1) ATPase activity (Homo sapiens, UniProt P08183). Nature of the data set: Inhibition of P-gp (unknown origin) assessed as reduction in ATPase activity at 2.08 to 6.25 uM incubated over 20 mins by inorganic phosphate release assay. In short, it runs like this: as §2
P-gp (ABCB1) ATPase activity, sequence (P08183 whole entry): as above
Data set [7] addresses T1, ATP-binding cassette sub-family C member 10 (Homo sapiens). In words: Inhibition of ABCC10 (unknown origin) assessed as reduction in BeFx-sensitive ATPase activity at 50 uM incubated over 20 mins by inorganic phosphate release assay. The essentials:
as §1

As a reminder, the inhibition is how much of the control response was suppressed. As for `COc1ccc2cc1Oc1ccc(cc1)C[C@H]1c3c(cc4c(c3Oc3cc5c(cc3OC)CCN(C)[C@@H]5C2)OCO4)CCN1C`, the inhibition in data set [1] amounted to 20%.
In the case of `CCOC(=O)O[C@H](C)[C@H]1CN2CC[C@]34C(=C(C(=O)OC)[C@H]1C[C@H]23)Nc1ccccc14` [ALSTOLUCINE A], the inhibition result in data set [2] was “inactive”. Moreover, the “inhibition (INH)” value in data set [3] is on record as “Not Active”.
As to `COC(=O)C1=C2Nc3ccccc3[C@@]23CCN2C[C@@H](C(C)=O)[C@@H]1C[C@H]23` [ALSTOLUCINE B], the inhibition in data set [4] turned out to be 40%; in data set [5], 50%. For the same molecule, the “inhibition (INH)” value in data set [3] is “Not Active”.
As for `COC(=O)C1=C2Nc3ccccc3[C@@]23CCN2C[C@H]([C@@H](C)O)[C@@H]1C[C@H]23`, the inhibition at 20 min in data set [6] worked out at 35%. In data set [2], the inhibition entry is “inactive”.
Consider `COC(=O)C1=C2Nc3ccccc3[C@@]23CCN2C[C@H](C(C)=O)[C@@H]1C[C@H]23` [ALSTOLUCINE F], for which the figures for the inhibition in data set [7] and in data set [5] were 40% and 50%, respectively. Further, in data set [3], the “inhibition (INH)” value was “Not Active”.
